Measurements reported in PubChem BioAssay.
Inconclusive results are not listed. Calls of active or inactive are those of the source.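 Rule for the calls, unless noted: active = inhibition over a set limit, the all-compound mean plus 3 SD, in both replicate runs; inconclusive = over that limit in just one replicate run; inactive = at or under that limit in both runs.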

Assays:
[1] = OD615 S. cerevisiae growth inhibition, permissive medium, pilot counter-assay, permissive growth control for S. cerevisiae lifespan shortening project (AID 705;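 active = growth inhibition above 25% in both replicates, a cutoff set 3 SD above the mean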); settings: OD615, 24 h, at 10 µM, hits give high values
Summary of the method: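 assay system = Saccharomyces cerevisiae strain carrying genetically modified DeaD replicative-lifespan system | technique = absorbance (optical density) at 615 nm | buffer or medium = permissive raffinose/galactose medium | timing = cells pre-grown 4 h, then 24 h compound exposure, 30 °C humidified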

[2] = Restrictive medium S. cerevisiae growth inhibition, OD615, pilot screen of yeast lifespan reduction project, restrictive growth control (AID 706;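 active = growth inhibition above a set limit, 3 SD over mean compound inhibition, in both replicates, cut at about 43% in these data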;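 note: modified DeaD lifespan yeast strain shifted to restrictive glucose medium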); settings: OD615, 48 h, at 10 µM, hits give high values
Summary of the method: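 System: modified S. cerevisiae. Buffer or medium: CSMM-D glucose medium. Incubation: 4 h pre-growth plus 48 h compound exposure, 30 °C. Detection: absorbance (optical density) measured at 615 nm.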

[3] = viability gain of MRP-1-high H69AR cells under doxorubicin, pilot screen, MRP-1 activator project, CellTiter-Glo, duplicate (AID 807;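 active = viability increase at or above a cutoff of the median across tested compounds plus 3 SD, cut at about 8.5% in these data, passing the limit was not always enough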;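 note: compound pretreatment 18-22 h then 72 h combined with doxorubicin; 0% = doxorubicin alone and 100% = vehicle without doxorubicin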); settings: H69AR viability with doxorubicin, CellTiter-Glo luminescence; at 10 µM; hits give high values
[4] = growth suppression of beta-catenin knockout HCT116, pilot screen, human colon tumor cells (AID 823;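 active = cell viability at or below a set limit in both duplicate runs, the limit being the all-compound median minus 4 SD, cut at about 23% in these data, passing the limit was not always enough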;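 note: 0% = wells killed by 20 µM Hyamine and 100% = untreated DMSO cell wells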); settings: CellTiter-Glo, 60 h, at 10 µM, hits give low values
[5] = growth suppression of PTEN-deleted HCT116, pilot screen, cell-based, HCT116 clonal line, CellTiter-Glo (AID 824;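 active = viability at or below 27.92% in each of two runs, the all-compound median minus 4 SD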;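 note: 0% = 20 µM Hyamine control and 100% = vehicle cell control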); settings: 60 h, at 10 µM, hits give low values
[6] = inhibitors of the yeast RAM network, pilot screen, dse1pr::URA3 reporter, 5-FOA selection (AID 869);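 note: 0% = DMSO wells with no growth and 100% = 10 µM 1-NA-PP1 with full growth; RAM network block rescues cells from 5-FOA so hits raise OD615 growth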; settings: S. cerevisiae dse1pr::URA3 5-FOA growth, OD615, 2 d; at 10 µM; hits give high values; strain carries analog-sensitive mutant Cbk1 kinase
[7] = RAM signaling pathway blockade in yeast – S. cerevisiae, Pdr1DBD-CYC8 efflux-inhibited sensitized strain, primary screen (AID 1298;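 active = RAM network inhibition above 8.4% in each of two replicates, 3 SD over the compound average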;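 note: 0% = DMSO untreated cells without growth and 100% = 10 µM 1-NA-PP1 full growth; higher means more yeast growth rescued from 5-FOA killing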); settings: S. cerevisiae cbk1-as DSE1-URA3 strain, 5-FOA growth OD615, 2 d; at 50 µM; hits give high values

O=C(Nc1nccs1)c1ccc(Cl)s1
inactive: growth inhibition [1] -0.705% | growth inhibition [2] 4.79% | viability increase [3] 1.01% | viability [4] 96.3% | viability [5] 94.9% | inhibition [6] -0.025% | RAM network inhibition [7] -1.54%

CC(C)c1cc(NC(=O)CSc2nnc(-c3ccccc3F)n2C)on1
inactive: growth inhibition [1] -6.68% | growth inhibition [2] 2.08% | viability increase [3] 0.77% | viability [4] 98% | viability [5] 101% | inhibition [6] 0.705% | RAM network inhibition [7] 3.69%

CCOC(=O)c1c(/N=C/N(C)C)sc(C(=O)OC)c1C
inactive: growth inhibition [1] -5.39% | growth inhibition [2] 3.21% | viability increase [3] -4.56% | viability [4] 91.1% | viability [5] 89.6% | inhibition [6] 0.78% | RAM network inhibition [7] 1.45%

COc1ccc(OC)c(N(CC(=O)NCc2ccccn2)S(C)(=O)=O)c1
inactive: growth inhibition [1] -0.79% | growth inhibition [2] -6.94% | viability increase [3] -2.27% | viability [4] 98.1% | viability [5] 96.3% | inhibition [6] 1.44% | RAM network inhibition [7] 0.46%

OCCn1c(SCCOc2ccccc2F)nc2ccccc21
inactive: growth inhibition [1] -4.44% | growth inhibition [2] -1.06% | viability increase [3] -3.24% | viability [4] 91.5% | viability [5] 88.4% | inhibition [6] 2.67% | RAM network inhibition [7] 2.71%

O=C(c1ccccc1C(=O)N1CCN(c2ccccc2F)CC1)N1CCN(c2ccccc2F)CC1
inactive: growth inhibition [1] -6.81% | growth inhibition [2] -15.5% | viability increase [3] -0.42% | viability [4] 61.6% | viability [5] 68.2% | inhibition [6] 1.44% | RAM network inhibition [7] 11.2%

O=C(CC1CCCCC1)NCCCN1CCOCC1
inactive: growth inhibition [1] 1.88% | growth inhibition [2] -3.55% | viability increase [3] 1.14% | viability [4] 92% | viability [5] 102% | inhibition [6] 1.58% | RAM network inhibition [7] 1.38%

CC(=O)NCCOc1c(C)cc(S(N)(=O)=O)cc1C
inactive: growth inhibition [1] 0.295% | growth inhibition [2] -6.93% | viability increase [3] -1.25% | viability [4] 92.4% | viability [5] 90.1% | inhibition [6] 0.43% | RAM network inhibition [7] 1.68%

Cc1ccc2oc(=O)c3cnn(CC(=O)NC4CCC(C)CC4)c3c2c1 (stereo not drawn)
inactive: growth inhibition [1] -14.1% | growth inhibition [2] -15.1% | viability increase [3] 0.16% | viability [4] 94.4% | viability [5] 86% | inhibition [6] 1.02% | RAM network inhibition [7] 2.93%

COc1ccccc1-c1coc2cc(O)cc(O)c2c1=O
inactive: growth inhibition [1] 3.81% | growth inhibition [2] 9.45% | viability increase [3] 0.63% | viability [4] 93.4% | viability [5] 92.6% | inhibition [6] 0.26% | RAM network inhibition [7] 0.05%

Cc1cc(Nc2cccc(F)c2)n2nc(C)nc2n1
inactive: growth inhibition [1] -13.6% | growth inhibition [2] -7.6% | viability increase [3] -2.42% | viability [4] 101% | viability [5] 94.4% | inhibition [6] 1.08% | RAM network inhibition [7] 5.28%

O=C(CN1C(=O)c2ccccc2C1=O)Nc1cccc2cccnc12
inactive: growth inhibition [1] -14.6% | growth inhibition [2] -12.1% | viability increase [3] -1.1% | viability [4] 104% | viability [5] 106% | inhibition [6] 0.36% | RAM network inhibition [7] 5.82%

CC(C)Nc1ncnc2c1cnn2-c1ccc(Cl)cc1
inactive: growth inhibition [1] 5.42% | growth inhibition [2] -5.25% | viability increase [3] -3.14% | viability [4] 83.3% | viability [5] 72.6% | inhibition [6] 1.14% | RAM network inhibition [7] -0.94%

O=C(Nc1sc2c(c1C(=O)O)CCCC2)c1cccs1
inactive: growth inhibition [1] 5.62% | growth inhibition [2] 15.9% | viability increase [3] -1.03% | viability [4] 79.5% | viability [5] 57% | inhibition [6] -1.22% | RAM network inhibition [7] -2.15%
